Results published in ChEMBL document CHEMBL5058577, “EUbOPEN Chemogenomics Library 2 (Multiplex)” (2022).

Tested on: HEK-293T
Experiment: Multiplex assay against HEK293T
Assay type: toxicity, cell-based
Settings: human
Summary of the method: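 At seeding, live cells were stained with Hoechst33342, BioTracker Green Microtubule Cytoskeleton Dye, MitoTracker Red and Annexin V Alexa Fluor 680. After compound addition they were imaged on a CQ1 microscope at 37°C and 5% CO2, and CellPathfinder machine-learning gating sorted them into Hoechst high-intensity objects or normal cells, with normal cells further split into healthy, pyknosed or fragmented nuclei and pyknosed cells into mitotic or apoptotic. Tubulin, mitochondrial-mass and membrane-permeability phenotypes are given as per cents of cells with healthy nuclei.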

[1] = 12 h, 1 µM, compound concentration 1 uM, replicate 1
[2] = 12 h, 1 µM, compound concentration 1 uM, replicate 2
[3] = 12 h, 10 µM, compound concentration 10 uM, replicate 1
[4] = 12 h, 10 µM, compound concentration 10 uM, replicate 2
[5] = 24 h, 1 µM, compound concentration 1 uM, replicate 1
[6] = 24 h, 1 µM, compound concentration 1 uM, replicate 2
[7] = 24 h, 10 µM, compound concentration 10 uM, replicate 1
[8] = 24 h, 10 µM, compound concentration 10 uM, replicate 2
[9] = 48 h, 1 µM, compound concentration 1 uM, replicate 1
[10] = 48 h, 1 µM, compound concentration 1 uM, replicate 2
[11] = 48 h, 10 µM, compound concentration 10 uM, replicate 1
[12] = 48 h, 10 µM, compound concentration 10 uM, replicate 2

Cc1noc(-c2ccc(-c3ccc(CC(=O)O)cc3)cc2)c1NC(=O)O[C@H](C)c1ccccc1Cl
Population Apoptotic (%) [1]: 29% | Population Fragmented Nuclei (%) [1]: 7% | Population Healthy Nuclei (%) [1]: 79% | Population Hoechst High Intensity Objects (%) [1]: 5% | Population Membrane Permeable-Phenotype (%) [1]: 0% | Population Mitochondria Different-Phenotype (%) [1]: 38% | Population Mitotic Cells (%) [1]: 70% | Population Normal (%) [1]: 94% | Population Pyknosed Nuclei (%) [1]: 13% | Population Tubulin-Different-Phenotype (%) [1]: 29% | Total Cell Count [1]: 403 | Population Apoptotic (%) [2]: 59% | Population Fragmented Nuclei (%) [2]: 4% | Population Healthy Nuclei (%) [2]: 77% | Population Hoechst High Intensity Objects (%) [2]: 11% | Population Mitochondria Different-Phenotype (%) [2]: 69% | Population Mitotic Cells (%) [2]: 40% | Population Normal (%) [2]: 88% | Population Pyknosed Nuclei (%) [2]: 17% | Population Tubulin-Different-Phenotype (%) [2]: 28% | Total Cell Count [2]: 296 | Population Apoptotic (%) [3]: 51% | Population Fragmented Nuclei (%) [3]: 11% | Population Healthy Nuclei (%) [3]: 68% | Population Hoechst High Intensity Objects (%) [3]: 7% | Population Membrane Permeable-Phenotype (%) [3]: 0% | Population Mitochondria Different-Phenotype (%) [3]: 72% | Population Mitotic Cells (%) [3]: 48% | Population Normal (%) [3]: 92% | Population Pyknosed Nuclei (%) [3]: 20% | Population Tubulin-Different-Phenotype (%) [3]: 65% | Total Cell Count [3]: 295 | Population Apoptotic (%) [4]: 41% | Population Fragmented Nuclei (%) [4]: 8% | Population Healthy Nuclei (%) [4]: 72% | Population Hoechst High Intensity Objects (%) [4]: 14% | Population Mitochondria Different-Phenotype (%) [4]: 69% | Population Mitotic Cells (%) [4]: 58% | Population Normal (%) [4]: 85% | Population Pyknosed Nuclei (%) [4]: 18% | Population Tubulin-Different-Phenotype (%) [4]: 34% | Total Cell Count [4]: 341 | Population Apoptotic (%) [5]: 22% | Population Fragmented Nuclei (%) [5]: 10% | Population Healthy Nuclei (%) [5]: 79% | Population Hoechst High Intensity Objects (%) [5]: 5% | Population Membrane Permeable-Phenotype (%) [5]: 0% | Population Mitochondria Different-Phenotype (%) [5]: 23% | Population Mitotic Cells (%) [5]: 77% | Population Normal (%) [5]: 94% | Population Pyknosed Nuclei (%) [5]: 9% | Population Tubulin-Different-Phenotype (%) [5]: 17% | Total Cell Count [5]: 570 | Population Apoptotic (%) [6]: 40% | Population Fragmented Nuclei (%) [6]: 9% | Population Healthy Nuclei (%) [6]: 80% | Population Hoechst High Intensity Objects (%) [6]: 7% | Population Mitochondria Different-Phenotype (%) [6]: 42% | Population Mitotic Cells (%) [6]: 60% | Population Normal (%) [6]: 92% | Population Tubulin-Different-Phenotype (%) [6]: 20% | Total Cell Count [6]: 378 | Population Apoptotic (%) [7]: 39% | Population Fragmented Nuclei (%) [7]: 7% | Population Healthy Nuclei (%) [7]: 76% | Population Hoechst High Intensity Objects (%) [7]: 8% | Population Membrane Permeable-Phenotype (%) [7]: 1% | Population Mitochondria Different-Phenotype (%) [7]: 58% | Population Mitotic Cells (%) [7]: 60% | Population Normal (%) [7]: 91% | Population Pyknosed Nuclei (%) [7]: 16% | Population Tubulin-Different-Phenotype (%) [7]: 47% | Total Cell Count [7]: 352 | Population Apoptotic (%) [8]: 32% | Population Fragmented Nuclei (%) [8]: 9% | Population Healthy Nuclei (%) [8]: 75% | Population Hoechst High Intensity Objects (%) [8]: 16% | Population Membrane Permeable-Phenotype (%) [8]: 0% | Population Mitochondria Different-Phenotype (%) [8]: 53% | Population Mitotic Cells (%) [8]: 68% | Population Normal (%) [8]: 83% | Population Pyknosed Nuclei (%) [8]: 15% | Population Tubulin-Different-Phenotype (%) [8]: 38% | Total Cell Count [8]: 390 | Population Apoptotic (%) [9]: 17% | Population Fragmented Nuclei (%) [9]: 11% | Population Healthy Nuclei (%) [9]: 82% | Population Hoechst High Intensity Objects (%) [9]: 4% | Population Membrane Permeable-Phenotype (%) [9]: 1% | Population Mitochondria Different-Phenotype (%) [9]: 20% | Population Mitotic Cells (%) [9]: 82% | Population Normal (%) [9]: 95% | Population Pyknosed Nuclei (%) [9]: 5% | Population Tubulin-Different-Phenotype (%) [9]: 14% | Total Cell Count [9]: 930 | Population Apoptotic (%) [10]: 35% | Population Fragmented Nuclei (%) [10]: 12% | Population Healthy Nuclei (%) [10]: 76% | Population Membrane Permeable-Phenotype (%) [10]: 0% | Population Mitochondria Different-Phenotype (%) [10]: 34% | Population Mitotic Cells (%) [10]: 64% | Population Pyknosed Nuclei (%) [10]: 10% | Population Tubulin-Different-Phenotype (%) [10]: 21% | Total Cell Count [10]: 494 | Population Apoptotic (%) [11]: 38% | Population Fragmented Nuclei (%) [11]: 10% | Population Healthy Nuclei (%) [11]: 79% | Population Hoechst High Intensity Objects (%) [11]: 6% | Population Membrane Permeable-Phenotype (%) [11]: 0% | Population Mitochondria Different-Phenotype (%) [11]: 40% | Population Mitotic Cells (%) [11]: 61% | Population Normal (%) [11]: 93% | Population Pyknosed Nuclei (%) [11]: 10% | Population Tubulin-Different-Phenotype (%) [11]: 33% | Total Cell Count [11]: 445 | Population Apoptotic (%) [12]: 46% | Population Fragmented Nuclei (%) [12]: 13% | Population Healthy Nuclei (%) [12]: 74% | Population Hoechst High Intensity Objects (%) [12]: 10% | Population Membrane Permeable-Phenotype (%) [12]: 1% | Population Mitochondria Different-Phenotype (%) [12]: 35% | Population Mitotic Cells (%) [12]: 53% | Population Normal (%) [12]: 89% | Population Pyknosed Nuclei (%) [12]: 11% | Population Tubulin-Different-Phenotype (%) [12]: 25% | Total Cell Count [12]: 508
